The text below walks through data of ChEMBL document CHEMBL1155008, “Brassinosteroids: synthesis and activity of some fluoro analogues” (J Med Chem, 2008).

Broadly, the IC50 is the concentration needed to halve the response being measured.

In one assay the test system is MCF7. In words: Cytotoxicity against human MCF7 cells assessed as cell survival after 72 hrs by calcein-AM assay. Particulars: MCF7, 72 h. Format: functional, cell-based. The method in brief: (§1)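 Cells grown in DMEM with 10% fetal calf serum, 4 mM glutamine, penicillin/streptomycin, 37 °C, 5% CO2. Seeded at about 1.25 × 10^5 cells/mL and stabilised 3 h. Six 4-fold dilutions added from DMSO stocks, highest usually 50 µM, DMSO ≤0.6% final. After 72 h, calcein AM for 1 h, fluorescence read. Triplicates, ≥3 repeats; IC50 from dose-response curves.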

The subject of another assay is Phaseolus vulgaris. In words: Phyto activity in Phaseolus vulgaris cv. Pinto assessed as prolongation of the second internode after 5 days by brassinolide-type activity assay. The format is functional. In outline:
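Bean seedlings germinated 2 days, grown in perlite with diluted Hoagland solution (pH 5.7) at 25-27 °C under 16/8 h light. Seven-day-old plants with 2 mm second internodes received compound in 5 µL lanolin at the bract scar; controls got lanolin alone. ≥7 plants per experiment, ≥3 repeats. Internode length measured after 5 days, difference from control.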

A further assay deals with BJ. In words: Cytotoxicity against human BJ cells assessed as cell survival after 72 hrs by calcein-AM assay. The format is cell-based. The method in brief: as §1
The subject of another assay is RPMI-8226. The assay can be described thus: Cytotoxicity against human RPMI 8226 cells assessed as cell survival after 72 hrs by calcein-AM assay. The format is functional, cell-based. The settings on record: RPMI-8226, 72 h. In outline:
as §1

Another assay concerns CCRF-CEM. In words: Cytotoxicity against human CEM cells assessed as cell survival after 72 hrs by calcein-AM assay. Format: functional, cell-based. The method in brief: as §1

As for `C[C@]12CC[C@@H](F)C[C@@H]1C(=O)C[C@@H]1[C@@H]2CC[C@]2(C)[C@@H](OC(=O)c3ccccc3)CC[C@@H]12`, the half-maximal inhibitory concentration (IC50) in the assay on MCF7, with BJ, with RPMI-8226 and in the assay with CCRF-CEM was above 50 µM throughout. Further, the Activity in the assay with Phaseolus vulgaris is 0.8 mm.

Take `CC(=O)O[C@H]1CC[C@H]2[C@@H]3CC(=O)[C@@]4(F)C[C@@H](O)CC[C@]4(C)[C@H]3CC[C@]12C`: the IC50 in the assay on MCF7, in the assay with BJ, with RPMI-8226 and with CCRF-CEM was above 50 µM each time. The Activity in the assay on Phaseolus vulgaris came to 17.1 mm.

`CC(C)[C@@H](C)[C@@H](O)[C@H](O)[C@@H](C)[C@H]1CC[C@H]2[C@@H]3CC(=O)[C@H]4C[C@H](F)CC[C@]4(C)[C@H]3CC[C@]12C`: the 50% inhibitory concentration (IC50) in the assay with MCF7 is 25.7 µM; in the assay with BJ it was 45.9 µM; in the assay with RPMI-8226 it was 23.5 µM; in the assay with CCRF-CEM, 13.8 µM. Also, the Activity in the assay on Phaseolus vulgaris came out at 13.2 mm.

Take `CC(=O)O[C@H]1CC[C@H]2[C@@H]3CC(=O)[C@@]4(F)C[C@H](F)CC[C@]4(C)[C@H]3CC[C@]12C`: the IC50 is above 50 µM in the assay on MCF7, above 50 µM with BJ, above 50 µM in the assay with RPMI-8226 and 42.9 µM in the assay on CCRF-CEM. In addition, the Activity with Phaseolus vulgaris was determined as 19.8 mm.

Turning to `C[C@]12CC[C@H]3[C@@H](CC(=O)[C@@]4(F)C[C@H](O)CC[C@]34C)[C@@H]1CC[C@@H]2O`, the IC50 in the assay with MCF7, in the assay on BJ, with RPMI-8226 and in the assay on CCRF-CEM was above 50 µM each time. For the same compound, the Activity in the assay with Phaseolus vulgaris is 43.4 mm.

Take `CC(C)[C@@H](C)[C@H](O)[C@@H](O)[C@@H](C)[C@H]1CC[C@H]2[C@@H]3CC(=O)[C@H]4C[C@H](F)CC[C@]4(C)[C@H]3CC[C@]12C`: the IC50 with MCF7 is 25.7 µM; in the assay with BJ it was 45.9 µM; in the assay on RPMI-8226, 23.5 µM; in the assay on CCRF-CEM it was 13.8 µM. The Activity in the assay with Phaseolus vulgaris is recorded as 13.2 mm.

For the compound `C[C@]12CC[C@H]3[C@@H](CC(=O)[C@@]4(F)C[C@H](F)CC[C@]34C)[C@@H]1CC[C@@H]2O`, the IC50 in the assay with MCF7, in the assay on BJ, in the assay with RPMI-8226 and with CCRF-CEM was above 50 µM throughout. Also, in the assay with Phaseolus vulgaris, the Activity is recorded as 18.4 mm.

As to `CC[C@@H](C(C)C)[C@@H](O)[C@H](O)[C@@H](C)[C@H]1CC[C@H]2[C@@H]3CC(=O)[C@H]4C[C@H](O)[C@H](O)C[C@]4(C)[C@H]3CC[C@]12C`, the IC50 is above 50 µM in the assay on MCF7, above 50 µM in the assay on BJ and 26 µM with RPMI-8226.

Take `C[C@]12CC[C@H]3[C@@H](CC(=O)[C@@]4(F)CC=CC[C@]34C)[C@@H]1CC[C@@H]2O`: the IC50 in the assay with MCF7, with BJ, with RPMI-8226 and in the assay on CCRF-CEM was above 50 µM each time. In addition, the Activity in the assay with Phaseolus vulgaris came to 13.6 mm.

On to `CC(=O)O[C@H]1CC[C@H]2[C@@H]3CC(=O)[C@@]4(F)CC=CC[C@]4(C)[C@H]3CC[C@]12C`, for which the IC50 with MCF7, in the assay on BJ, in the assay with RPMI-8226 and with CCRF-CEM was above 50 µM throughout. Also, the Activity with Phaseolus vulgaris is recorded as 21.8 mm.

Consider `C[C@]12CC[C@H]3[C@@H](CC(=O)[C@@]4(F)C[C@@H](O)CC[C@]34C)[C@@H]1CC[C@@H]2O`, for which the IC50 in the assay on MCF7, with BJ, in the assay on RPMI-8226 and with CCRF-CEM was above 50 µM each time. In addition, the Activity with Phaseolus vulgaris is given as 16.9 mm.

For the compound `C[C@]12CC[C@H](O)C[C@@H]1C(=O)C[C@@H]1[C@@H]2CC[C@]2(C)[C@@H](OC(=O)c3ccccc3)CC[C@@H]12`, the IC50 in the assay with MCF7, with BJ, with RPMI-8226 and in the assay on CCRF-CEM was above 50 µM in each case. For the same compound, the Activity with Phaseolus vulgaris is 3.8 mm.

As to `CC(=O)O[C@H]1CC[C@H]2[C@@H]3CC(=O)[C@@]4(F)C[C@H](O)CC[C@]4(C)[C@H]3CC[C@]12C`, the IC50 in the assay on MCF7, in the assay on BJ, in the assay with RPMI-8226 and in the assay on CCRF-CEM was above 50 µM throughout. Also, the Activity with Phaseolus vulgaris came to 21.4 mm.

Regarding `CC(=O)O[C@H]1CC[C@H]2[C@@H]3CC(=O)[C@@]4(F)C[C@H](O)[C@H](O)C[C@]4(C)[C@H]3CC[C@]12C`, the IC50 in the assay with MCF7, in the assay with BJ, in the assay on RPMI-8226 and with CCRF-CEM was above 50 µM throughout. In the assay on Phaseolus vulgaris, the Activity was determined as 12.3 mm.

Regarding `CC(=O)O[C@H]1CC[C@H]2[C@@H]3CC(=O)[C@@]4(F)C[C@@H](O)[C@@H](O)C[C@]4(C)[C@H]3CC[C@]12C`, the half-inhibitory concentration (IC50) with MCF7, in the assay on BJ, in the assay with RPMI-8226 and in the assay on CCRF-CEM was above 50 µM each time. Besides, the Activity in the assay with Phaseolus vulgaris was 21.4 mm.

Turning to `CC(C)[C@@H](C)/C=C/[C@@H](C)[C@H]1CC[C@H]2[C@@H]3CC(=O)[C@H]4C[C@H](F)CC[C@]4(C)[C@H]3CC[C@]12C`, the IC50 with MCF7, in the assay with BJ, in the assay on RPMI-8226 and in the assay with CCRF-CEM was above 50 µM in each case. Besides, the Activity in the assay on Phaseolus vulgaris was determined as 9.9 mm.

Turning to `C[C@]12CC[C@@H](F)C[C@@H]1C(=O)C[C@@H]1[C@@H]2CC[C@]2(C)[C@@H](O)CC[C@@H]12`, the IC50 in the assay on MCF7, in the assay on BJ, with RPMI-8226 and with CCRF-CEM was above 50 µM throughout. For the same compound, in the assay on Phaseolus vulgaris, the Activity was determined as 5.9 mm.

In the case of `C[C@]12CC[C@H]3[C@@H](CC(=O)[C@@]4(F)C[C@H](O)[C@H](O)C[C@]34C)[C@@H]1CC[C@@H]2O`, the 50% inhibitory concentration (IC50) in the assay with MCF7, in the assay on BJ, in the assay with RPMI-8226 and in the assay on CCRF-CEM was above 50 µM each time. In the assay on Phaseolus vulgaris, the Activity came out at 19.5 mm.

Regarding `C[C@]12CC[C@@H](F)C[C@@H]1C(=O)C[C@@H]1[C@@H]2CC[C@]2(C)C(=O)CC[C@@H]12`, the IC50 in the assay on MCF7, in the assay with BJ, in the assay on RPMI-8226 and in the assay on CCRF-CEM was above 50 µM throughout. The Activity with Phaseolus vulgaris is given as 14.9 mm.

For `CC(C)[C@@H](C)/C=C/[C@@H](C)[C@H]1CC[C@H]2[C@@H]3CC(=O)[C@H]4C[C@@H](O)CC[C@]4(C)[C@H]3CC[C@]12C`, the IC50 with MCF7 was 40.4 µM; in the assay on BJ it was 42 µM; in the assay with RPMI-8226 it was 27 µM; with CCRF-CEM it was 26.4 µM. Also, in the assay with Phaseolus vulgaris, the Activity was 9.4 mm.

Regarding `C[C@]12CC[C@H]3[C@@H](CC(=O)[C@@]4(F)C[C@@H](O)[C@@H](O)C[C@]34C)[C@@H]1CC[C@@H]2O`, the IC50 in the assay with MCF7 is above 50 µM; in the assay with BJ, above 50 µM; in the assay with RPMI-8226 it was 45.4 µM; in the assay on CCRF-CEM it was above 50 µM. Moreover, the Activity in the assay on Phaseolus vulgaris was 21.8 mm.
